Consider 30 compounds from ChEMBL document CHEMBL1759857, “Synthesis and evaluation of isatin analogs as caspase-3 inhibitors: introduction of a hydrophilic group increases potency in a whole cell assay” (Bioorg Med Chem Lett, 2011).

Where only a bound is given, the exact number is not on record here.

The target in assay [1] is T1, Caspase-3 (Homo sapiens, UniProt P42574).
T1 sequence (P42574 whole entry): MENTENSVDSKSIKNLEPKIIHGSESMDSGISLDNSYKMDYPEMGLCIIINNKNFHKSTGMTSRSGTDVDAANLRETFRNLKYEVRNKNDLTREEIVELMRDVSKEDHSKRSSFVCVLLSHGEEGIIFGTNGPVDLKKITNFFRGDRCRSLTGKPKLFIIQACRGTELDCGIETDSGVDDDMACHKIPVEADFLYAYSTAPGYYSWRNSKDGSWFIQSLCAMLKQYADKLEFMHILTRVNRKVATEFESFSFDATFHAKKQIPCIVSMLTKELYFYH
Put plainly: Inhibition of human caspase 3 by fluorometric assay. Summed up:
(§1)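 Recombinant caspases were tested in a standard fluorometric enzyme assay. IC50 is reported as mean ± SD of at least three independent assays.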

Another assay concerns the target T2, Caspase-1 (Homo sapiens, UniProt P29466).
T2 sequence (P29466 whole entry): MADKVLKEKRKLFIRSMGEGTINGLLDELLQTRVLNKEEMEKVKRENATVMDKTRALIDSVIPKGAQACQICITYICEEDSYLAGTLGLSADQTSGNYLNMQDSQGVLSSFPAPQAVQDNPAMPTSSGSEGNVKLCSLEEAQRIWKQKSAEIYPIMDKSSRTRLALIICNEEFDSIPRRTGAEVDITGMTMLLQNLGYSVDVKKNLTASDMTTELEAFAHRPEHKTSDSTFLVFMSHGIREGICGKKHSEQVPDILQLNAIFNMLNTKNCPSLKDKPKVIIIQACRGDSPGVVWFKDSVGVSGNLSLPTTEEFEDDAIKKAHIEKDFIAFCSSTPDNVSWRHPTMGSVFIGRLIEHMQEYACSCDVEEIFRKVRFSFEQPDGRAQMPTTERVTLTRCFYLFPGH
The experiment in a line: Inhibition of caspase 1 by fluorometric assay. The procedure, abridged:
as §1

In the next assay the target is T3, Caspase-6 (Homo sapiens, UniProt P55212).
T3 sequence (P55212 whole entry): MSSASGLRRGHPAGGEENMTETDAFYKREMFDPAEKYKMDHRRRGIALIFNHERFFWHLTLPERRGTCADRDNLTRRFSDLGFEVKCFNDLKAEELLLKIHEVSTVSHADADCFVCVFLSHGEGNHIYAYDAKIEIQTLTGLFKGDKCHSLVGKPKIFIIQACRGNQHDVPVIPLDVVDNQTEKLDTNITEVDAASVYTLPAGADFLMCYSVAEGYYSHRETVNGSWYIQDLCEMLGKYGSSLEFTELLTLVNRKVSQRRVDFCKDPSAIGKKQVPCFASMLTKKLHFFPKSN
Put plainly: Inhibition of caspase 6 by fluorometric assay. The procedure, abridged: as §1

A further assay has as its target T4, Caspase-7 (Homo sapiens, UniProt P55210).
T4 sequence (P55210 whole entry): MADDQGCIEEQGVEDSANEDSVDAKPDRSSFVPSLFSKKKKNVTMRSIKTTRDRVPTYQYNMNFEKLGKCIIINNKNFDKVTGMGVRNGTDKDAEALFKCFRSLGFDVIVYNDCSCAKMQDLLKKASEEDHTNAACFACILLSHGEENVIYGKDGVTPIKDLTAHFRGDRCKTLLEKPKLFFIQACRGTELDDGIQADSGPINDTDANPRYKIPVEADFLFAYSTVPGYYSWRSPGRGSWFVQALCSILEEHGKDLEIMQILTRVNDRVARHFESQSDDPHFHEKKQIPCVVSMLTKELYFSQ
Put plainly: Inhibition of caspase 7 by fluorometric assay.

The next assay has as its target Caspase-8 (Homo sapiens, UniProt Q14790). Put plainly: Inhibition of caspase 8 by fluorometric assay. Summed up: as §1
In assay [2] the target is T1, Caspase-3. Put plainly: Inhibition of staurosporine induced activation of caspase 3 activation in human Hela cells assessed as hydrolysis of Z-DEVD-R110 substrate by microplate fluorescence assay. The class given is cell-based. The procedure, abridged:
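HeLa cells were seeded at 1-2×10^4 per well and left to adhere overnight at 37°C in 5% CO2. […] A homogeneous caspase-3/7 kit with cell-permeable Z-DEVD-R110 was then used, reading fluorescence at ex 485/em 535 nm. EC50 was taken from dose-response curves, as mean ± SD of ≥3 independent experiments.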

Sequence of Caspase-8 (Q14790 217-374 limits assumed): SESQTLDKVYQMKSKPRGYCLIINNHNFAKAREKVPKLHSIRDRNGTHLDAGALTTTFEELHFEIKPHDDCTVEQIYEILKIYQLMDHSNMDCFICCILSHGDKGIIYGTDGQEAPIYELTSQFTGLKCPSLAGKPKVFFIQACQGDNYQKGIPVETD
Sequence of Caspase-8 (Q14790 385-479 limits assumed): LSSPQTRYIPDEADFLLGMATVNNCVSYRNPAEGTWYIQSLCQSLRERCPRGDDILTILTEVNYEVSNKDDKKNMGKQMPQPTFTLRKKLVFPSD

As usually defined, the IC50 is the point on the concentration scale where inhibition reaches its midpoint. Read a low IC50 as inhibition by little substance. As for `O=C1C(=O)N(Cc2ccc(OCCOCCOCCF)cc2)c2ccc(S(=O)(=O)N3CC[C@H]3COc3ccccc3)cc21`, the IC50 against Caspase-3 [1] was 0.0269 µM; on Caspase-1 it was > 25 µM; at Caspase-6 it was 2.99 µM; against Caspase-7, 0.0192 µM; against Caspase-8 it was > 50 µM.

As a reminder, the EC50 is the concentration needed to bring the measured effect to its halfway point. In the case of `COc1ccc(CN2C(=O)C(=O)c3cc(S(=O)(=O)N4CC[C@H]4COc4ccccc4)ccc32)cc1`, the EC50 on Caspase-3 [2] stood at 3.07 µM.

Turning to `N#CC(C#N)=C1C(=O)N(Cc2ccc(OCCOCCF)cc2)c2ccc(S(=O)(=O)N3CC[C@H]3COc3ccccc3)cc21`, the IC50 at Caspase-3 [1] was 0.0244 µM; on Caspase-1 it was 5.73 µM; against Caspase-6, 1.01 µM; on Caspase-7 it was 0.0683 µM; on Caspase-8, > 50 µM.

Take `O=C1C(=O)N(Cc2ccc(OCCOCCF)cc2)c2ccc(S(=O)(=O)N3CCC[C@H]3COc3ccccc3)cc21`: the EC50 on Caspase-3 [2] was 1.69 µM. Moreover, the IC50 was 0.0109 µM on Caspase-3 [1]; > 25 µM against Caspase-1; > 10 µM on Caspase-6; 0.0119 µM against Caspase-7; > 50 µM on Caspase-8.

In the case of `O=C1Nc2ccc(S(=O)(=O)N3CC[C@H]3COc3ccccc3)cc2C1=O`, at Caspase-3 [2], the EC50 came out at 9.57 µM.

On to `O=C1C(=O)N(Cc2ccccc2)c2ccc(S(=O)(=O)N3CC[C@H]3COc3ccccc3)cc21`, for which the EC50 at Caspase-3 [2] stood at 2.8 µM.

As for `COc1ccc(CN2C(=O)C(=O)c3cc(S(=O)(=O)N4CCC[C@H]4COc4cccnc4)ccc32)cc1`, the EC50 on Caspase-3 [2] amounted to 0.45 µM.

For `O=C1C(=O)N(Cc2cn(CCF)nn2)c2ccc(S(=O)(=O)N3CC[C@H]3COc3cccnc3)cc21`, the EC50 on Caspase-3 [2] is 0.42 µM. Moreover, the IC50 against Caspase-3 [1] was 0.0056 µM; against Caspase-1, > 20 µM; against Caspase-6 it was 7.75 µM; against Caspase-7, 0.0061 µM; on Caspase-8 it was > 50 µM.

Turning to `N#CC(C#N)=C1C(=O)N(Cc2ccc(OCCF)cc2)c2ccc(S(=O)(=O)N3CCC[C@H]3COc3ccccc3)cc21`, the concentration for half-maximal inhibition (IC50) on Caspase-3 [1] was 0.0183 µM; against Caspase-1, > 10 µM; on Caspase-6 it was 0.927 µM; at Caspase-7 it was 0.0963 µM; against Caspase-8, > 50 µM.

With `CN1C(=O)C(=O)c2cc(S(=O)(=O)N3CC[C@H]3COc3ccccc3)ccc21`, the EC50 at Caspase-3 [2] was 3.25 µM.

Regarding `O=C1C(=O)N(Cc2ccccc2)c2ccc(S(=O)(=O)N3CCC[C@H]3COc3ccccc3)cc21`, the EC50 on Caspase-3 [2] is 3.67 µM.

As for `O=C1C(=O)N(Cc2ccc(OCCF)cc2)c2ccc(S(=O)(=O)N3CC[C@H]3COc3cccnc3)cc21`, the EC50 at Caspase-3 [2] worked out at 0.38 µM. Besides, the IC50 is 0.0036 µM on Caspase-3 [1]; > 10 µM at Caspase-1; 8.7 µM against Caspase-6; 0.0176 µM against Caspase-7; > 50 µM on Caspase-8.

On to `O=C1C(=O)N(Cc2ccc(OCCF)cc2)c2ccc(S(=O)(=O)N3CCC[C@H]3COc3ccc(F)cc3F)cc21`, for which the EC50 at Caspase-3 [2] was found to be 2.5 µM. For the same compound, the IC50 on Caspase-3 [1] is 0.0152 µM; on Caspase-1, > 50 µM; against Caspase-6, 9.12 µM; against Caspase-7 it was 0.0123 µM; at Caspase-8, > 50 µM.

For `O=C1C(=O)N(Cc2ccccc2)c2ccc(S(=O)(=O)N3CCC[C@H]3COc3cccnc3)cc21`, the EC50 on Caspase-3 [2] is 0.65 µM.

On to `N#CC(C#N)=C1C(=O)N(Cc2ccc(OCCF)cc2)c2ccc(S(=O)(=O)N3CC[C@H]3COc3ccccc3)cc21`, for which the IC50 against Caspase-3 [1] is 0.0224 µM; on Caspase-1 it was 4.78 µM; against Caspase-6, 0.747 µM; at Caspase-7 it was 0.292 µM; at Caspase-8 it was > 25 µM.

For `N#CC(C#N)=C1C(=O)N(Cc2ccc(OCCF)cc2)c2ccc(S(=O)(=O)N3CCC[C@H]3COc3cccnc3)cc21`, the IC50 was 0.0075 µM at Caspase-3 [1]; 3.5 µM at Caspase-1; 0.77 µM against Caspase-6; 0.0265 µM at Caspase-7; > 50 µM at Caspase-8.

Consider `O=C1C(=O)N(Cc2ccc(OCCF)cc2)c2ccc(S(=O)(=O)N3CC[C@H]3COc3ccccc3)cc21`, for which, at Caspase-3 [2], the EC50 was determined as 2 µM. The IC50 against Caspase-3 [1] was 0.0086 µM; against Caspase-1, > 20 µM; against Caspase-6, 4.93 µM; against Caspase-7, 0.0261 µM; at Caspase-8, > 25 µM.

`O=C1C(=O)N(Cc2cn(CCF)nn2)c2ccc(S(=O)(=O)N3CC[C@H]3COc3ccccc3)cc21`: at Caspase-3 [2], the EC50 was determined as 0.8 µM. For the same compound, the IC50 against Caspase-3 [1] is 0.011 µM; on Caspase-1 it was > 20 µM; against Caspase-6, 6.95 µM; at Caspase-7, 0.018 µM; against Caspase-8 it was > 50 µM.

Take `O=C1C(=O)N(Cc2cn(CCF)nn2)c2ccc(S(=O)(=O)N3CCC[C@H]3COc3ccc(F)cc3F)cc21`: the half-maximal effective concentration (EC50) on Caspase-3 [2] was determined as 0.68 µM. The concentration for half-maximal inhibition (IC50) against Caspase-3 [1] was 0.0108 µM; against Caspase-1, > 20 µM; against Caspase-6, 4.43 µM; against Caspase-7 it was 0.0116 µM; against Caspase-8, > 50 µM.

Take `CN1C(=O)C(=O)c2cc(S(=O)(=O)N3CCC[C@H]3COc3ccccc3)ccc21`: the EC50 at Caspase-3 [2] was found to be 7.67 µM.

For the compound `O=C1C(=O)N(Cc2ccc(OCCF)cc2)c2ccc(S(=O)(=O)N3CC[C@H]3COc3ccc(F)cc3F)cc21`, the EC50 on Caspase-3 [2] is 1.39 µM. In addition, the half-maximal inhibitory concentration (IC50) is 0.012 µM against Caspase-3 [1]; > 50 µM against Caspase-1; 3.48 µM at Caspase-6; 0.0154 µM on Caspase-7; > 50 µM against Caspase-8.

Turning to `COc1ccc(CN2C(=O)C(=O)c3cc(S(=O)(=O)N4CC[C@H]4COc4cccnc4)ccc32)cc1`, on Caspase-3 [2], the EC50 was 0.45 µM. The 50% inhibitory concentration (IC50) on Caspase-3 [1] was 0.0033 µM; at Caspase-1, > 15 µM; against Caspase-6 it was 9.2 µM; against Caspase-7, 0.0102 µM; at Caspase-8, > 50 µM.

Regarding `N#CC(C#N)=C1C(=O)N(Cc2ccc(OCCF)cc2)c2ccc(S(=O)(=O)N3CC[C@H]3COc3cccnc3)cc21`, the IC50 on Caspase-3 [1] is 0.0071 µM; on Caspase-1 it was 2.9 µM; against Caspase-6, 0.509 µM; on Caspase-7, 0.045 µM; on Caspase-8, > 50 µM.

In the case of `CN1C(=O)C(=O)c2cc(S(=O)(=O)N3CCC[C@H]3COc3cccnc3)ccc21`, the EC50 on Caspase-3 [2] amounted to 1.8 µM.

As to `O=C1Nc2ccc(S(=O)(=O)N3CCC[C@H]3COc3ccccc3)cc2C1=O`, the EC50 on Caspase-3 [2] was 11.5 µM.

On to `COc1ccc(CN2C(=O)C(=C(C#N)C#N)c3cc(S(=O)(=O)N4CC[C@H]4COc4cccnc4)ccc32)cc1`, for which the IC50 is 0.006 µM at Caspase-3 [1]; > 36 µM against Caspase-1; 0.45 µM against Caspase-6; 0.05 µM at Caspase-7; > 50 µM against Caspase-8.

With `N#CC(C#N)=C1C(=O)N(Cc2ccc(OCCOCCF)cc2)c2ccc(S(=O)(=O)N3CCC[C@H]3COc3ccccc3)cc21`, the IC50 against Caspase-3 [1] was 0.0233 µM; against Caspase-1, > 10 µM; against Caspase-6, 1.16 µM; on Caspase-7, 0.07 µM; on Caspase-8, > 50 µM.

Turning to `O=C1Nc2ccc(S(=O)(=O)N3CCC[C@H]3COc3cccnc3)cc2C1=O`, on Caspase-3 [2], the EC50 was 1.83 µM.

Turning to `O=C1C(=O)N(Cc2cn(CCF)nn2)c2ccc(S(=O)(=O)N3CCC[C@H]3COc3cccnc3)cc21`, the EC50 at Caspase-3 [2] is 0.35 µM. Also, the concentration for half-maximal inhibition (IC50) at Caspase-3 [1] is 0.0045 µM; at Caspase-1, > 20 µM; on Caspase-6, 13.4 µM; against Caspase-8, > 50 µM.

In the case of `O=C1C(=O)N(Cc2ccc(OCCF)cc2)c2ccc(S(=O)(=O)N3CCC[C@H]3COc3ccccc3)cc21`, the EC50 on Caspase-3 [2] is 4.5 µM.
